This is an account of results in PMC8349895 (Bioorganic & medicinal chemistry letters, 2021).

pEC50: −log10 of the molar value.

Data set [1] deals with T1, hM1 (Homo sapiens, UniProt P11229).
T1 sequence (P11229 1-460): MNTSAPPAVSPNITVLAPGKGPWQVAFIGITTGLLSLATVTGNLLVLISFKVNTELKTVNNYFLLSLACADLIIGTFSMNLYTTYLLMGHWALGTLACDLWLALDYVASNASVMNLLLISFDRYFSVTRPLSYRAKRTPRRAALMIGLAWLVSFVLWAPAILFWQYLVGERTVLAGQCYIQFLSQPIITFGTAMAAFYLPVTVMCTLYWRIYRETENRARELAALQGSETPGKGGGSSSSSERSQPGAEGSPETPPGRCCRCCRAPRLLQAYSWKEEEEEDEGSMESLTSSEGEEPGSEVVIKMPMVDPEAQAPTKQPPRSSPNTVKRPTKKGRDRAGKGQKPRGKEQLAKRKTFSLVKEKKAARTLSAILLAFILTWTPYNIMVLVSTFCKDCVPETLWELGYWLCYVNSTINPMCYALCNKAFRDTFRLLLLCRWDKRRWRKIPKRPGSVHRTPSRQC
Briefly: Calcium mobilization PAM assay in hM1-CHO cells with EC20 acetylcholine. The format is cell-based. To be noted: PAM mode.

The next data set has as its target T2, hM4 (Homo sapiens, UniProt P08173).
T2 sequence (P08173 1-479): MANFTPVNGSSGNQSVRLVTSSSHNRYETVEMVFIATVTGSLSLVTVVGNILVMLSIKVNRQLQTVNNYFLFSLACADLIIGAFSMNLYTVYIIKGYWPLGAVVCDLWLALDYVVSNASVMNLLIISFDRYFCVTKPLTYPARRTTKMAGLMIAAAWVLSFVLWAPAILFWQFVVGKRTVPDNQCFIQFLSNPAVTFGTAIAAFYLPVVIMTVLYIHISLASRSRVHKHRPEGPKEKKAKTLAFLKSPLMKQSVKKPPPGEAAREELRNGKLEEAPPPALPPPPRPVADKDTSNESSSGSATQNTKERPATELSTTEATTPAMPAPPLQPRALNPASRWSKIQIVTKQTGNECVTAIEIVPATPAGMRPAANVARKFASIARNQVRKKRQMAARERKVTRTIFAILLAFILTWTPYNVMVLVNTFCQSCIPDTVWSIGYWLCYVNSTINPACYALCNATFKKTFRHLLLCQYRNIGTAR
Briefly: Calcium mobilization PAM selectivity assay, hM4. The format is cell-based. Background: A change in cytosolic calcium serves as a functional read-out for many receptors and channels.

The target in data set [2] is T1, hM1. Put plainly: Calcium mobilization agonist mode in hM1-CHO cells, no exogenous ACh. Type of data set: cell-based. To be noted: no exogenous acetylcholine. In short, it runs like this: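 Calcium mobilization in CHO cells expressing human M1, run without added acetylcholine to measure direct agonist activity and derive agonist EC50. Values are means of one to three independent experiments, each run in triplicate.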

Data set [3] is described as follows: Predicted hepatic clearance, human. The format is in vitro ADME.
A short description of data set [4]: Predicted hepatic clearance, rat. The format is in vitro ADME.

For orientation: pEC50 means −log10 of the EC50, conventionally taken in molar units.

Turning to `Cn1cc2c(-c3cc(F)c(CN4Cc5nc[nH]c5C4=O)c(F)c3)cccc2n1` [Compound 8a], the “hM1 activity (in words)” value at hM1 [1] is “inactive”.
As for `Cn1cc2cc(-c3ccc(CN4Cc5ncsc5C4=O)c(F)c3)ccc2n1` [Compound 8b], the negative-log EC50 (pEC50) at hM4 was less than 5.00. Moreover, the hM1 agonist activity result at hM1 [2] is reported as “devoid of any hM1 agonist activity”. Also, the hClhep in data set [3] was 0.624 L/h/kg. The rClhep in data set [4] was 2.58 L/h/kg.
For `Cn1cc2c(-c3cc(F)c(CN4Cc5ncoc5C4=O)c(F)c3)cccc2n1` [Compound 12a], on hM1 [1], the “hM1 activity (in words)” value was “inactive”.
As to `Cn1cc2c(-c3cc(F)c(CN4Cc5ocnc5C4=O)c(F)c3)cccc2n1` [Compound 12b], on hM1 [1], the “hM1 activity (in words)” value was “inactive”.
`Cn1cc2c(-c3cc(F)c(CN4Cc5cnn(CC6CCCO6)c5C4=O)c(F)c3)cccc2n1` (stereo not drawn) [Compound 20a]: on hM4, the negative-log EC50 (pEC50) was less than 5.00. For the same molecule, the hM1 agonist activity entry at hM1 [2] is “devoid of any hM1 agonist activity”. In addition, the hClhep in data set [3] was 1.12 L/h/kg. Further, in data set [4], the rClhep was 3.52 L/h/kg.
As for `Cc1[nH]cc2c1C(=O)N(Cc1c(F)cc(-c3cccc4nn(C)cc34)cc1F)C2` [Compound 25a], the “hM1 activity (in words)” value at hM1 [1] is “inactive”.
